Converted amounts (≈) assume the structure as drawn.
What was measured:
Type in all cases: functional
[1] = Antioxidant activity assessed as inhibition of nitric oxide free radical production after 150 mins by Griess method
Procedure, shortened: (§1)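 NO generated from sodium nitroprusside (10 mM) in 0.2 M phosphate buffered saline, pH 7.4, with compound at […]. Incubated 150 min at 25 °C. An aliquot was mixed 1:1 with Griess reagent (1% sulfanilamide, 2% H3PO4, 0.1% naphthylethylenediamine dihydrochloride).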

[2] = Antioxidant activity assessed as inhibition of H2O2 radical scavenging activity at 75 ug/mL by spectrophotometric analysis relative to control
Procedure, shortened: (§2)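 H2O2 (40 mM) prepared in phosphate buffer, pH 7.4. Compounds at […] in phosphate buffer were added to the H2O2 solution. Absorbance of the mixture was read at 230 nm, and percent H2O2 scavenging was calculated.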

[3] = Antioxidant activity assessed as inhibition of H2O2 radical scavenging activity at 25 ug/mL by spectrophotometric analysis relative to control; procedure, shortened: as §2
[4] = system: Radical scavenging activity; test: Antioxidant activity assessed as inhibition of DPPH free radical production after 30 mins by spectrophotometric analysis
Procedure, shortened: (§3)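 Test compound in methanol added to 0.004% (w/v) methanolic DPPH at a 1:4 volume ratio. Incubated 30 min at room temperature. Absorbance read against blank at 517 nm.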

[5] = Antioxidant activity assessed as inhibition of nitric oxide free radical production at 25 ug/mL after 150 mins by Griess method relative to control; procedure, shortened: as §1
[6] = Antioxidant activity assessed as inhibition of nitric oxide free radical production at 75 ug/mL after 150 mins by Griess method relative to control; procedure, shortened: as §1
[7] = Antioxidant activity assessed as inhibition of nitric oxide free radical production at 100 ug/mL after 150 mins by Griess method relative to control; procedure, shortened: as §1
[8] = Antioxidant activity assessed as inhibition of nitric oxide free radical production at 50 ug/mL after 150 mins by Griess method relative to control; procedure, shortened: as §1
[9] = system: Radical scavenging activity; test: Antioxidant activity assessed as inhibition of DPPH free radical production at 50 ug/mL after 30 mins by spectrophotometric analysis relative to control; procedure, shortened: as §3
[10] = system: Radical scavenging activity; test: Antioxidant activity assessed as inhibition of DPPH free radical production at 75 ug/mL after 30 mins by spectrophotometric analysis relative to control; procedure, shortened: as §3
[11] = Antioxidant activity assessed as inhibition of H2O2 radical scavenging activity at 50 ug/mL by spectrophotometric analysis relative to control; procedure, shortened: as §2
[12] = Antioxidant activity assessed as inhibition of H2O2 radical scavenging activity by spectrophotometric analysis; procedure, shortened: as §2
[13] = system: Radical scavenging activity; test: Antioxidant activity assessed as inhibition of DPPH free radical production at 100 ug/mL after 30 mins by spectrophotometric analysis relative to control; procedure, shortened: as §3
[14] = Antioxidant activity assessed as inhibition of H2O2 radical scavenging activity at 100 ug/mL by spectrophotometric analysis relative to control; procedure, shortened: as §2
[15] = system: Radical scavenging activity; test: Antioxidant activity assessed as inhibition of DPPH free radical production at 25 ug/mL after 30 mins by spectrophotometric analysis relative to control; procedure, shortened: as §3

Work on Cc1c(-c2nnc(-c3ccccc3)o2)sc2ncnc(Nc3ccc(F)cc3)c12 yielded an IC50 [1] of 17.1 µg/mL (≈ 42.4 µM), an inhibition [2] of 71.7% and an inhibition [3] of 66.3%. For the same molecule, the IC50 [4] was 17.25 µg/mL (≈ 42.8 µM), the inhibition [5] was 73.1% and the inhibition [6] was 82.4%. The inhibition [7] was 84.9%, the inhibition [8] was 78.1% and the inhibition [9] was 75.8%. The inhibition [10] was 78.4%, the inhibition [11] was 69.5% and the IC50 [12] was 18.85 µg/mL (≈ 46.7 µM). It also gave an inhibition [13] of 83.1%, an inhibition [14] of 74.2% and an inhibition [15] of 72.5%.

Work on Cc1c(-c2nnc(-c3ccc(Cl)cc3)o2)sc2ncnc(Nc3ccc(F)cc3F)c12 yielded an IC50 [1] of 15.98 µg/mL (≈ 35.1 µM), an inhibition [2] of 74.5% and an inhibition [3] of 68.4%. The IC50 [4] was 16.35 µg/mL (≈ 35.9 µM), the inhibition [5] was 78.2% and the inhibition [6] was 84.6%. For the same molecule, the inhibition [7] was 86.2%, the inhibition [8] was 83.3% and the inhibition [9] was 79.7%. The inhibition [10] was 83.3%, the inhibition [11] was 71.7% and the IC50 [12] was 18.26 µg/mL (≈ 40.1 µM). It also gave an inhibition [13] of 85.8%, an inhibition [14] of 79.7% and an inhibition [15] of 76.4%.

For Cc1c(-c2nnc(-c3ccc([N+](=O)[O-])cc3)o2)sc2ncnc(Nc3ccc(Cl)cc3)c12, the IC50 [1] was 20.49 µg/mL (≈ 44.1 µM), the inhibition [2] was 58.1% and the inhibition [3] was 51.4%. For the same molecule, the IC50 [4] was 23.7 µg/mL (≈ 51 µM), the inhibition [5] was 61% and the inhibition [6] was 67.6%. The inhibition [7] was 72.4%, the inhibition [8] was 63.5% and the inhibition [9] was 58.2%. The inhibition [10] was 61.4%, the inhibition [11] was 54% and the IC50 [12] was 24.33 µg/mL (≈ 52.3 µM). It also gave an inhibition [13] of 67.8%, an inhibition [14] of 63.7% and an inhibition [15] of 52.7%.

Cc1c(-c2nnc(-c3ccccc3)o2)sc2ncnc(Nc3ccc(F)cc3F)c12 gave an IC50 [1] of 16.61 µg/mL (≈ 39.4 µM), an inhibition [2] of 69% and an inhibition [3] of 63.9%. For the same molecule, the IC50 [4] was 16.91 µg/mL (≈ 40.1 µM), the inhibition [5] was 75.2% and the inhibition [6] was 82.6%. The inhibition [7] was 85.4%, the inhibition [8] was 79.5% and the inhibition [9] was 77.4%. For the same molecule, the inhibition [10] was 79.6%, the inhibition [11] was 65.5% and the IC50 [12] was 19.57 µg/mL (≈ 46.4 µM). It also gave an inhibition [13] of 83.8%, an inhibition [14] of 72.5% and an inhibition [15] of 73.9%.

Molecule Cc1c(-c2nnc(-c3ccc(Cl)cc3)o2)sc2ncnc(Nc3ccc(F)cc3)c12 has an IC50 [1] of 17.39 µg/mL (≈ 39.7 µM), an inhibition [2] of 69.8% and an inhibition [3] of 64.1%. The IC50 [4] was 17.7 µg/mL (≈ 40.4 µM), the inhibition [5] was 71.8% and the inhibition [6] was 79.7%. It also gave an inhibition [7] of 83.6%, an inhibition [8] of 76.3% and an inhibition [9] of 74.2%. For the same molecule, the inhibition [10] was 77.8%, the inhibition [11] was 67.4% and the IC50 [12] was 19.49 µg/mL (≈ 44.5 µM). It also gave an inhibition [13] of 81.9%, an inhibition [14] of 72.6% and an inhibition [15] of 70.6%.

Molecule Cc1c(-c2nnc(-c3ccc(Cl)cc3)o2)sc2ncnc(Nc3ccc(F)c(Cl)c3)c12 has an IC50 [1] of 19.41 µg/mL (≈ 41.1 µM), an inhibition [2] of 68.2% and an inhibition [3] of 61.9%. The IC50 [4] was 19.57 µg/mL (≈ 41.4 µM), the inhibition [5] was 64.4% and the inhibition [6] was 74.7%. For the same molecule, the inhibition [7] was 79.5%, the inhibition [8] was 69.2% and the inhibition [9] was 67.9%. It also gave an inhibition [10] of 71.5%, an inhibition [11] of 64.5% and an IC50 [12] of 20.18 µg/mL (≈ 42.7 µM). For the same molecule, the inhibition [13] was 76.6%, the inhibition [14] was 71.9% and the inhibition [15] was 63.9%.

Cc1c(-c2nnc(-c3ccccc3)o2)sc2ncnc(Nc3ccc(Cl)cc3)c12 showed an IC50 [1] of 17.54 µg/mL (≈ 41.8 µM), an inhibition [2] of 68.2% and an inhibition [3] of 61.1%. It also gave an IC50 [4] of 18.03 µg/mL (≈ 42.9 µM), an inhibition [5] of 71.3% and an inhibition [6] of 77.1%. For the same molecule, the inhibition [7] was 82.9%, the inhibition [8] was 74.8% and the inhibition [9] was 71.6%. It also gave an inhibition [10] of 76.8%, an inhibition [11] of 63.8% and an IC50 [12] of 20.47 µg/mL (≈ 48.8 µM). For the same molecule, the inhibition [13] was 81.3%, the inhibition [14] was 71.6% and the inhibition [15] was 69.3%.

Molecule Cc1c(-c2nnc(-c3ccccc3)o2)sc2ncnc(Nc3ccc(F)c(Cl)c3)c12 has an IC50 [1] of 17.14 µg/mL (≈ 39.1 µM), an inhibition [2] of 67.8% and an inhibition [3] of 60.3%. For the same molecule, the IC50 [4] was 18.25 µg/mL (≈ 41.7 µM), the inhibition [5] was 72.9% and the inhibition [6] was 78.2%. For the same molecule, the inhibition [7] was 82.4%, the inhibition [8] was 74.1% and the inhibition [9] was 72.8%. It also gave an inhibition [10] of 74.9%, an inhibition [11] of 63.5% and an IC50 [12] of 20.74 µg/mL (≈ 47.4 µM). It also gave an inhibition [13] of 79.2%, an inhibition [14] of 70.9% and an inhibition [15] of 68.5%.

Cc1c(-c2nnc(-c3ccc([N+](=O)[O-])cc3)o2)sc2ncnc(Nc3ccc(F)cc3F)c12 gave an IC50 [1] of 19.66 µg/mL (≈ 42.2 µM), an inhibition [2] of 62.8% and an inhibition [3] of 54.4%. The IC50 [4] was 19.34 µg/mL (≈ 41.5 µM), the inhibition [5] was 63.6% and the inhibition [6] was 76.2%. It also gave an inhibition [7] of 79%, an inhibition [8] of 71.4% and an inhibition [9] of 69.5%. It also gave an inhibition [10] of 73.9%, an inhibition [11] of 58.1% and an IC50 [12] of 22.98 µg/mL (≈ 49.3 µM). For the same molecule, the inhibition [13] was 77.8%, the inhibition [14] was 66.2% and the inhibition [15] was 64.6%.

With Cc1c(-c2nnc(-c3ccc(Cl)cc3)o2)sc2ncnc(Nc3ccc(Cl)cc3)c12 the IC50 [1] was 18.27 µg/mL (≈ 40.2 µM), the inhibition [2] was 65.7% and the inhibition [3] was 58.3%. For the same molecule, the IC50 [4] was 19.31 µg/mL (≈ 42.5 µM), the inhibition [5] was 68.4% and the inhibition [6] was 74.2%. The inhibition [7] was 79.4%, the inhibition [8] was 70.6% and the inhibition [9] was 68.4%. It also gave an inhibition [10] of 73.8%, an inhibition [11] of 62.3% and an IC50 [12] of 21.22 µg/mL (≈ 46.7 µM). For the same molecule, the inhibition [13] was 77.5%, the inhibition [14] was 69.8% and the inhibition [15] was 64.7%.

For Cc1c(-c2nnc(-c3ccc([N+](=O)[O-])cc3)o2)sc2ncnc(Nc3ccc(F)cc3)c12, the IC50 [1] was 20.14 µg/mL (≈ 44.9 µM), the inhibition [2] was 60% and the inhibition [3] was 53.1%. It also gave an IC50 [4] of 20.92 µg/mL (≈ 46.7 µM), an inhibition [5] of 62% and an inhibition [6] of 70.9%. The inhibition [7] was 73.9%, the inhibition [8] was 66.8% and the inhibition [9] was 64.5%. For the same molecule, the inhibition [10] was 68.9%, the inhibition [11] was 56.6% and the IC50 [12] was 23.54 µg/mL (≈ 52.5 µM). It also gave an inhibition [13] of 72.2%, an inhibition [14] of 64.2% and an inhibition [15] of 59.7%.

Cc1c(-c2nnc(-c3ccc([N+](=O)[O-])cc3)o2)sc2ncnc(Nc3ccc(F)c(Cl)c3)c12 showed an IC50 [1] of 23.3 µg/mL (≈ 48.3 µM), an inhibition [2] of 50.4% and an inhibition [3] of 45%. The IC50 [4] was 25.69 µg/mL (≈ 53.2 µM), the inhibition [5] was 53.6% and the inhibition [6] was 60%. For the same molecule, the inhibition [7] was 64.3%, the inhibition [8] was 56.5% and the inhibition [9] was 52.9%. The inhibition [10] was 56.6%, the inhibition [11] was 47.4% and the IC50 [12] was 27.76 µg/mL (≈ 57.5 µM). For the same molecule, the inhibition [13] was 61.9%, the inhibition [14] was 53.6% and the inhibition [15] was 48.6%.

With O=C1O[C@H]([C@@H](O)CO)C(O)=C1O [ASCORBIC ACID] the IC50 [1] was 14.75 µg/mL (≈ 83.7 µM), the inhibition [2] was 82.4% and the inhibition [3] was 76.4%. It also gave an IC50 [4] of 15.11 µg/mL (≈ 85.8 µM), an inhibition [5] of 84.7% and an inhibition [6] of 88.3%. The inhibition [7] was 90.4%, the inhibition [8] was 86% and the inhibition [9] was 83.5%. For the same molecule, the inhibition [10] was 85.5%, the inhibition [11] was 78.6% and the IC50 [12] was 16.35 µg/mL (≈ 92.8 µM). For the same molecule, the inhibition [13] was 87.2%, the inhibition [14] was 86.6% and the inhibition [15] was 82.7%.

— ChEMBL document CHEMBL2150985, “Synthesis and antioxidant activity of 1,3,4-oxadiazole tagged thieno[2,3-d]pyrimidine derivatives” (Eur J Med Chem, 2012)
